The nature of data set [1]: Drug uptake in Sprague-Dawley rat plasma at 0.01 mg/kg, po qd administered via gavage measured 1 hr post last dose on day 14 by LC-MS/MS analysis. Type of data set: ADME, organism-based.
Data set [2] can be described thus: AUC (0 to 24 hrs) in Sprague-Dawley rat at 0.1 mg/kg, po qd administered via gavage measured on day 11 by LC-MS/MS analysis. In kind it is ADME, organism-based. Also noted: time < 24 hr, dose 0.1 mg/kg, route oral. The settings on record: in vivo.
Data set [3] concerns Rattus norvegicus. Briefly: In vivo agonist activity at FXR in po dosed Sprague-Dawley rat assessed as induction of BSEP mRNA level in liver administered as single dose measured 7 hrs post dose by qPCR analysis. For orientation: In qPCR the cycle at which signal appears reflects the starting amount.
A short description of data set [4]: Drug uptake in Sprague-Dawley rat plasma at 0.3 mg/kg, po qd administered via gavage measured 7 hrs post last dose on day 14 by LC-MS/MS analysis. Type of data set: ADME, organism-based.
The next data set relates to Mus musculus. The experiment in a line: Drug metabolism in mouse assessed as glycine conjugated metabolite formation at 5 mg/kg, iv or 10 mg/kg, po administered via gavage by LC-MS/MS analysis. Type of data set: ADME, organism-based. The following applies: in vivo.
Data set [5] can be described thus: AUC (0 to 24 hrs) in Sprague-Dawley rat at 0.01 mg/kg, po qd administered via gavage measured on day 1 by LC-MS/MS analysis. In kind it is ADME, organism-based. Also noted: dose 0.01 mg/kg, time < 24 hr, route oral. The settings on record: in vivo.
Data set [6] relates to Rattus norvegicus. Briefly: Dose normalized AUC (0 to 24 hrs) in Sprague-Dawley rat at 0.3 mg/kg, po qd administered via gavage measured on day 11 by LC-MS/MS analysis. In kind it is ADME, organism-based. The settings on record: in vivo.
Data set [7] in a line: AUC (0 to 24 hrs) in Sprague-Dawley rat at 0.003 mg/kg, po qd administered via gavage measured on day 1 by LC-MS/MS analysis. Also noted: time < 24 hr, dose 0.003 mg/kg, route oral. The settings on record: in vivo. Type of data set: ADME, organism-based.
Data set [8] in a line: Solubility of the compound in fasted state simulated intestinal fluid at pH 6.8. In kind it is physicochemical.
A short description of data set [9]: Cmax in Sprague-Dawley rat at 3 mg/kg, po qd administered via gavage measured on day 11 by LC-MS/MS analysis. Type of data set: ADME, organism-based. Details: dose 3 mg/kg, route oral. The settings on record: in vivo.
A short description of data set [10]: AUC (0 to 24 hrs) in Sprague-Dawley rat at 0.03 mg/kg, po qd administered via gavage measured on day 11 by LC-MS/MS analysis. In kind it is ADME, organism-based. Details: time < 24 hr, dose 0.03 mg/kg, route oral. The following applies: in vivo.
Data set [11] is described as follows: Cmax in Sprague-Dawley rat at 1 mg/kg, po qd administered via gavage measured on day 11 by LC-MS/MS analysis. The following applies: in vivo. In kind it is ADME, organism-based. Also noted: dose 1 mg/kg, route oral.
Data set [12] relates to Rattus norvegicus. The experiment in a line: In vivo agonist activity at FXR in Sprague-Dawley rat assessed as induction of SHP mRNA level in ileum at 0.01 mg/kg, po qd for 14 days measured 7 hrs post last dose on day 14 by qPCR analysis. Type of data set: functional, organism-based.
The nature of data set [13]: AUC in rat at 10 mg/kg, po administered via gavage by LC-MS/MS analysis. In kind it is ADME, organism-based. The following applies: in vivo. The method in brief:
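Rats were dosed IV as a solution in 75% PEG300:25% D5W, or orally as a suspension in 0.5% methylcellulose, 0.5% Tween80 and 99% water.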

The nature of data set [14]: Half life in mouse at 5 mg/kg, iv by LC-MS/MS analysis. In kind it is ADME, organism-based. The following applies: in vivo. In short, it runs like this: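 Single IV dose given as a solution. Mouse and rat received it in 75% PEG300:25% D5W. Dog received it in 20% PEG300, 5% solutol and 75% carbonate buffer pH = 8. Plasma was sampled for PK parameters.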
A short description of data set [15]: Drug uptake in Sprague-Dawley rat liver at 0.3 mg/kg, po qd administered via gavage measured 1 hr post last dose on day 14 by LC-MS/MS analysis. The settings on record: read-out: Drug uptake. In kind it is ADME, organism-based. The method in brief:
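Drug concentration in liver was quantified from tissue homogenates, so these are total levels. Unbound liver concentration was not determined.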

A short description of data set [16]: Cmax in Sprague-Dawley rat at 0.1 mg/kg, po qd administered via gavage measured on day 1 by LC-MS/MS analysis. In kind it is ADME, organism-based. Details: dose 0.1 mg/kg, route oral. The settings on record: in vivo.
The nature of data set [17]: Cmax in Sprague-Dawley rat at 0.3 mg/kg, po qd administered via gavage measured on day 1 by LC-MS/MS analysis. In kind it is ADME, organism-based. Details: dose 0.3 mg/kg, route oral. The settings on record: in vivo.
Data set [18] has as its target T1, G-protein coupled bile acid receptor 1 (Homo sapiens, UniProt Q8TDU6).
T1 sequence (Q8TDU6 whole entry): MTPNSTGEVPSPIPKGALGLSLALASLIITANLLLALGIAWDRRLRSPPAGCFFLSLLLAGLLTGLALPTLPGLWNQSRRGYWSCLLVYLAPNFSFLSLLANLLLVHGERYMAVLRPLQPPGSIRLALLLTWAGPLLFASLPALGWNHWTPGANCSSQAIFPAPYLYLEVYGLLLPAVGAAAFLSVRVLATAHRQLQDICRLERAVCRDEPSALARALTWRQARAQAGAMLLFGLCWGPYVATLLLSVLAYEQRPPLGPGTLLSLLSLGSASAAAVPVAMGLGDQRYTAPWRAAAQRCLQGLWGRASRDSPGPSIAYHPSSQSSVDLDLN
The experiment in a line: Agonist activity at human TGR5.

Data set [19] deals with Rattus norvegicus. The experiment in a line: In vivo agonist activity at FXR in Sprague-Dawley rat assessed as induction of FGF15 mRNA level in ileum at 0.01 mg/kg, po qd for 14 days measured 7 hrs post last dose on day 14 by qPCR analysis. Type of data set: functional, organism-based.
Data set [20] has as its target T2, G-protein coupled bile acid receptor 1 (Mus musculus, UniProt Q80SS6).
T2 sequence (Q80SS6 whole entry): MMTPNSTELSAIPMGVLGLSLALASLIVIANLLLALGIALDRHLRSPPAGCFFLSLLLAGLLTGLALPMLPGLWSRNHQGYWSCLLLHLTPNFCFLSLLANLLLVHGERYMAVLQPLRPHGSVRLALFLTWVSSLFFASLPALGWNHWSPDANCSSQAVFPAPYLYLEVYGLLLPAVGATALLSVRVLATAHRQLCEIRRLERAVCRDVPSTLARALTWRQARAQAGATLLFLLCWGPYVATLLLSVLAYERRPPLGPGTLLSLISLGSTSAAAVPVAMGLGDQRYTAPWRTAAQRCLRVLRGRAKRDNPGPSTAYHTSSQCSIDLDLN
The experiment in a line: Agonist activity at mouse TGR5.

A short description of data set [21]: Drug uptake in Sprague-Dawley rat plasma at 1 mg/kg, po qd administered via gavage measured 1 hr post last dose on day 14 by LC-MS/MS analysis. Type of data set: ADME, organism-based.
Data set [22] addresses T3, Bile acid receptor (Rattus norvegicus) (UniProt Q62735).
T3 sequence (whole entry): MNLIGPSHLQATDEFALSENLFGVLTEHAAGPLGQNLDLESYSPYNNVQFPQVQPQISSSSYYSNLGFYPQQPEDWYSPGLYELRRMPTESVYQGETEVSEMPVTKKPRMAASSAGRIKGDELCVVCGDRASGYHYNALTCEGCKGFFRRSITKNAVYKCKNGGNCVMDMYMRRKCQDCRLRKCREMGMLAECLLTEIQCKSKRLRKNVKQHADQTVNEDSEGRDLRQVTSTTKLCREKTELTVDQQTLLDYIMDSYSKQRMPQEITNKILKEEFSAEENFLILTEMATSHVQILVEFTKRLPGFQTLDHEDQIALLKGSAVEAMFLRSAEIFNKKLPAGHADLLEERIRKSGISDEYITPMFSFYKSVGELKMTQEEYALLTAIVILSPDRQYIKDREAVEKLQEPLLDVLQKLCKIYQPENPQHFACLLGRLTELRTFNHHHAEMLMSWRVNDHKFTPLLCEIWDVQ
The experiment in a line: Agonist activity at FXR in rat primary hepatocytes assessed as induction of BSEP mRNA level after 24 hrs by qPCR analysis. In kind it is cell-based.

Values after ≈ are worked out from the molar mass of the structure shown. Active and inactive are the calls of the source. No cut-off for these calls is given here. A value given as a limit tells only on which side of the number the result lay.

For orientation: AUC means the area under the concentration-time curve, a measure of exposure. A word on the AUC(0-t): it is exposure summed from dosing to a finite time, without extrapolation to infinity. Higher therefore signals high exposure. What is called solubility is how much of the substance goes into solution per volume. Read a high solubility as a readily soluble substance. By Cmax is commonly meant the peak of the concentration-time curve. A word on the half-life: it is the time in which the quantity being followed falls by half. As usually defined, the EC50 is the midpoint of the concentration-response curve. A higher EC50 goes with lower potency in that assay. In the case of `O=C(O)c1cc(F)c2nc(N3C4CCC3CC(OCc3c(-c5ccccc5OC(F)(F)F)noc3C3CC3)C4)sc2c1` (stereo not drawn), the values for the concentration at 1 h in [1], in data set [15] and in data set [21] were 0.37 nM, 84.5 nM and 16.4 nM, respectively. For the same compound, the exposure (AUC) at 24 h in data set [2] was 0.08 µM·h; in [10], 0.02 µM·h. Also, the Activity result (in the data set on Rattus norvegicus [3]; in data set [22]) was “Dose-dependent effect” throughout. In addition, the concentration at 7 h in [4] was 13.8 nM. In addition, in the data set on Mus musculus, the Drug metabolism entry is listed as “Metabolite_Notdetected”. Further, the AUC(0-t) at 24 h in data set [5] was determined as 0.004 µM·h; in [7], 0.002 µM·h. Further, in the data set with Rattus norvegicus [6], the AUC/dose is 633 nM·h. The compound also had a solubility in [8] of 600 µM (≈ 362 µg/mL). Moreover, the Cmax in [9] was 127 nM; in data set [11], 43.1 nM; in [16] it was 4.6 nM; in data set [17], 13.5 nM. Further, the result with Rattus norvegicus [12] and with Rattus norvegicus [19] was Active. The same compound yielded an AUC in [13] of 6.04 µM·h. Besides, the half-life in [14] was 2.6 h. Besides, the EC50 in [18] and in data set [20] was more than 10 µM throughout.

Source of the values: ChEMBL document CHEMBL4028903 (J Med Chem, 2017).
